Broadly, the IC50 is the concentration that gives 50% inhibition. As usually defined, the inhibition is the percentage by which the read-out fell short of the control. As usually defined, the Ki is a dissociation constant, usually derived from enzyme kinetics or from competition with a known ligand. A high value points to lower affinity.

Calls of active or inactive are those of the source. The rule behind the calls is not given here.

The values that follow come from ChEMBL document CHEMBL3352526, “4-Quinolone-3-carboxylic acids as cell-permeable inhibitors of protein tyrosine phosphatase 1B” (Bioorg Med Chem, 2014).

In assay [1] the target is Tyrosine-protein phosphatase non-receptor type 6 (Homo sapiens, UniProt P29350). Put plainly: Inhibition of SHP1 (unknown origin) using 3-o-methylfluorescein phosphatase substrate by colorimetric assay. The note with it: read-out: IC50 (converted). The method, boiled down:
(§1)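 SHP1, SHP2 or LAR recombinant enzyme at 20 nmol/L with 10 µmol/L OMFP in 50 mmol/L MOPS pH 6.5, 2 mmol/L DTT, 1 mmol/L EDTA, 2% DMSO, 30 °C. Fluorescent product read at ex 485/em 530 nm; initial rate from the early linear part of the kinetic curve.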

Assay [2] concerns the target T1, Tyrosine-protein phosphatase non-receptor type 1 (Homo sapiens, UniProt P18031).
T1 sequence (P18031 whole entry): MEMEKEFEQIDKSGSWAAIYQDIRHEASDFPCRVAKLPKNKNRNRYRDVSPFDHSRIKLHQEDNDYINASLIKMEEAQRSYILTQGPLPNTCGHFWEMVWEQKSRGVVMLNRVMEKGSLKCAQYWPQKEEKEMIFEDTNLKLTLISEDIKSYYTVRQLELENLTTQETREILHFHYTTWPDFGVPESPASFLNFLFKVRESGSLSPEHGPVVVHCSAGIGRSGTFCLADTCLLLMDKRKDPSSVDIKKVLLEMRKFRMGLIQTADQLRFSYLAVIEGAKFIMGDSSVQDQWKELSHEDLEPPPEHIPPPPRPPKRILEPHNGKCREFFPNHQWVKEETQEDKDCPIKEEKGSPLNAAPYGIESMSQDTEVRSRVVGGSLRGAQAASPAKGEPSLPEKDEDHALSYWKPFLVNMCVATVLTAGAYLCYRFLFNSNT
Put plainly: Inhibition of PTP1B (unknown origin) using pNPP as substrate by colorimetric assay. In short, it runs like this: (§2)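 GST-PTP1B or GST-TCPTP at 30 nmol/L, 2 mmol/L pNPP, 50 mmol/L MOPS pH 6.5, 2% DMSO, compounds serially diluted from DMSO. Hydrolysis followed continuously at 405 nm for 3 min at 30 °C. IC50 from nonlinear fit of % inhibition vs concentration with Hill coefficient; means ± SD of three replications.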

In assay [3] the target is T2, Receptor-type tyrosine-protein phosphatase F (Homo sapiens, UniProt P10586). In words: Inhibition of LAR (unknown origin) using 3-o-methylfluorescein phosphatase substrate at 20 ug/ml by colorimetric assay.
For assay [4], the species on record is Homo sapiens. Put plainly: Selectivity ratio of IC50 for TCPTP (unknown origin) to IC50 for PTP1B (unknown origin).
Assay [5] concerns the target T3, Tyrosine-protein phosphatase non-receptor type 1 (Homo sapiens) (UniProt P18031).
T3 sequence (whole entry): T1 sequence (P18031 whole entry)
Put plainly: Inhibition of PTP1B (unknown origin) expressed in CHO cells co-expressing human IRbeta assessed as increase in insulin-stimulated IRbeta phosphorylation at 3 to 30 uM after 1 hr by Western blotting analysis. The assay is classed as cell-based. The method, boiled down: (§3)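 CHO/hIR cells grown in F12 with 10% FBS, penicillin/streptomycin, 37 °C, 5% CO2. After 2 h serum starvation, compound for 1 h, then 10 nM insulin for 10 min. Lysates in SDS loading buffer run on 8% SDS-PAGE, blotted with anti-pTyr (PY20); β-actin as loading control.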
(In western blotting, separated proteins are transferred to a membrane and probed.)

Assay [6] addresses T4, Tyrosine-protein phosphatase non-receptor type 2 (Homo sapiens, UniProt P17706).
T4 sequence (P17706 whole entry): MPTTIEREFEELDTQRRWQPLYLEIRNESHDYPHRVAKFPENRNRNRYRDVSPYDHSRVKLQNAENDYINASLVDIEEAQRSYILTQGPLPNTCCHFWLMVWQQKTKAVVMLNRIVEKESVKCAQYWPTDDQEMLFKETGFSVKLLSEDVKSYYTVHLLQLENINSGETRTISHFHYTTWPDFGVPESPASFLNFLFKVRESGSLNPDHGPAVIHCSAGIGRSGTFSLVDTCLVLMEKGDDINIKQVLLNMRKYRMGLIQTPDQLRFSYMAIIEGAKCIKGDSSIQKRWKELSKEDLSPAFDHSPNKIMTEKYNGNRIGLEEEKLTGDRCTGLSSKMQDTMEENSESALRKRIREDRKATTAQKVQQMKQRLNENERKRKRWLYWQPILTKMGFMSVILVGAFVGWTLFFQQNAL
Put plainly: Inhibition of TCPTP (unknown origin) using pNPP as substrate by colorimetric assay. To be noted: read-out: IC50 (converted). In short, it runs like this: as §2

Assay [7] has as its target T2, Receptor-type tyrosine-protein phosphatase F. Put plainly: Inhibition of LAR (unknown origin) using 3-o-methylfluorescein phosphatase substrate by colorimetric assay. In short, it runs like this: as §1
Assay [8] addresses T5, Tyrosine-protein phosphatase non-receptor type 11 (Homo sapiens) (UniProt Q06124).
T5 sequence (whole entry): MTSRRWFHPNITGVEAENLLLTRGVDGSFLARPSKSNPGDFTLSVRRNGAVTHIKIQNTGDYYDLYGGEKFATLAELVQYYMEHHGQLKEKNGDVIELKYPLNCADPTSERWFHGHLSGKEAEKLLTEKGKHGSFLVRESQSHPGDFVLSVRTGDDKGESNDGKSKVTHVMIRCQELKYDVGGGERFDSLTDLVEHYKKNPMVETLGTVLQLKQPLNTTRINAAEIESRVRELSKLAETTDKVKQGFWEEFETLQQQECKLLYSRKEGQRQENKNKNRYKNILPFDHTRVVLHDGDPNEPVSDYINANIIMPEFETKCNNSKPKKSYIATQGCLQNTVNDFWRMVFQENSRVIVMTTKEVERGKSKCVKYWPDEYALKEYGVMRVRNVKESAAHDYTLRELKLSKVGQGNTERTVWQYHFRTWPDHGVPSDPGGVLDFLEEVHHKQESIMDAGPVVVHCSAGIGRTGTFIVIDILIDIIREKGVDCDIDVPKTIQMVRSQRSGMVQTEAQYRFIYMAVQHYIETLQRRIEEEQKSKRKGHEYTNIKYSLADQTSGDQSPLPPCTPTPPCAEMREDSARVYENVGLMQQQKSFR
Put plainly: Inhibition of SHP2 (unknown origin) using 3-o-methylfluorescein phosphatase substrate at 20 ug/ml by colorimetric assay.

In assay [9] the target is T1, Tyrosine-protein phosphatase non-receptor type 1. In words: Competitive inhibition of PTP1B (unknown origin) using pNPP as substrate by Lineweaver-Burk plot. In short, it runs like this:
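Kinetics in 100 µL of 50 mmol/L MOPS pH 6.5 with 30 nmol/L PTP1B, pNPP in 2-fold dilutions from 80 mmol/L, at several inhibitor concentrations. Ki taken from a linear replot of apparent Km/Vmax (slope of double-reciprocal plot) against [I].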

Assay [10] deals with T3, Tyrosine-protein phosphatase non-receptor type 1 (Homo sapiens). In words: Inhibition of PTP1B (unknown origin) expressed in CHO cells co-expressing human IRbeta assessed as increase in insulin-stimulated IRbeta phosphorylation at 90 uM after 1 hr by Western blotting analysis. The class given is cell-based. The method, boiled down:
as §3

For assay [11], the target named is T6, Tyrosine-protein phosphatase non-receptor type 11 (Homo sapiens, UniProt Q06124).
T6 sequence (Q06124 whole entry): T5 sequence (whole entry)
Put plainly: Inhibition of SHP2 (unknown origin) using 3-o-methylfluorescein phosphatase substrate by colorimetric assay. In short, it runs like this: as §1

The species named for assay [12] is Homo sapiens. In words: Selectivity ratio of IC50 for LAR (unknown origin) to IC50 for PTP1B (unknown origin).
The species named for assay [13] is Homo sapiens. Put plainly: Selectivity ratio of IC50 for SHP2 (unknown origin) to IC50 for PTP1B (unknown origin).

T2 sequence (P10586 whole entry): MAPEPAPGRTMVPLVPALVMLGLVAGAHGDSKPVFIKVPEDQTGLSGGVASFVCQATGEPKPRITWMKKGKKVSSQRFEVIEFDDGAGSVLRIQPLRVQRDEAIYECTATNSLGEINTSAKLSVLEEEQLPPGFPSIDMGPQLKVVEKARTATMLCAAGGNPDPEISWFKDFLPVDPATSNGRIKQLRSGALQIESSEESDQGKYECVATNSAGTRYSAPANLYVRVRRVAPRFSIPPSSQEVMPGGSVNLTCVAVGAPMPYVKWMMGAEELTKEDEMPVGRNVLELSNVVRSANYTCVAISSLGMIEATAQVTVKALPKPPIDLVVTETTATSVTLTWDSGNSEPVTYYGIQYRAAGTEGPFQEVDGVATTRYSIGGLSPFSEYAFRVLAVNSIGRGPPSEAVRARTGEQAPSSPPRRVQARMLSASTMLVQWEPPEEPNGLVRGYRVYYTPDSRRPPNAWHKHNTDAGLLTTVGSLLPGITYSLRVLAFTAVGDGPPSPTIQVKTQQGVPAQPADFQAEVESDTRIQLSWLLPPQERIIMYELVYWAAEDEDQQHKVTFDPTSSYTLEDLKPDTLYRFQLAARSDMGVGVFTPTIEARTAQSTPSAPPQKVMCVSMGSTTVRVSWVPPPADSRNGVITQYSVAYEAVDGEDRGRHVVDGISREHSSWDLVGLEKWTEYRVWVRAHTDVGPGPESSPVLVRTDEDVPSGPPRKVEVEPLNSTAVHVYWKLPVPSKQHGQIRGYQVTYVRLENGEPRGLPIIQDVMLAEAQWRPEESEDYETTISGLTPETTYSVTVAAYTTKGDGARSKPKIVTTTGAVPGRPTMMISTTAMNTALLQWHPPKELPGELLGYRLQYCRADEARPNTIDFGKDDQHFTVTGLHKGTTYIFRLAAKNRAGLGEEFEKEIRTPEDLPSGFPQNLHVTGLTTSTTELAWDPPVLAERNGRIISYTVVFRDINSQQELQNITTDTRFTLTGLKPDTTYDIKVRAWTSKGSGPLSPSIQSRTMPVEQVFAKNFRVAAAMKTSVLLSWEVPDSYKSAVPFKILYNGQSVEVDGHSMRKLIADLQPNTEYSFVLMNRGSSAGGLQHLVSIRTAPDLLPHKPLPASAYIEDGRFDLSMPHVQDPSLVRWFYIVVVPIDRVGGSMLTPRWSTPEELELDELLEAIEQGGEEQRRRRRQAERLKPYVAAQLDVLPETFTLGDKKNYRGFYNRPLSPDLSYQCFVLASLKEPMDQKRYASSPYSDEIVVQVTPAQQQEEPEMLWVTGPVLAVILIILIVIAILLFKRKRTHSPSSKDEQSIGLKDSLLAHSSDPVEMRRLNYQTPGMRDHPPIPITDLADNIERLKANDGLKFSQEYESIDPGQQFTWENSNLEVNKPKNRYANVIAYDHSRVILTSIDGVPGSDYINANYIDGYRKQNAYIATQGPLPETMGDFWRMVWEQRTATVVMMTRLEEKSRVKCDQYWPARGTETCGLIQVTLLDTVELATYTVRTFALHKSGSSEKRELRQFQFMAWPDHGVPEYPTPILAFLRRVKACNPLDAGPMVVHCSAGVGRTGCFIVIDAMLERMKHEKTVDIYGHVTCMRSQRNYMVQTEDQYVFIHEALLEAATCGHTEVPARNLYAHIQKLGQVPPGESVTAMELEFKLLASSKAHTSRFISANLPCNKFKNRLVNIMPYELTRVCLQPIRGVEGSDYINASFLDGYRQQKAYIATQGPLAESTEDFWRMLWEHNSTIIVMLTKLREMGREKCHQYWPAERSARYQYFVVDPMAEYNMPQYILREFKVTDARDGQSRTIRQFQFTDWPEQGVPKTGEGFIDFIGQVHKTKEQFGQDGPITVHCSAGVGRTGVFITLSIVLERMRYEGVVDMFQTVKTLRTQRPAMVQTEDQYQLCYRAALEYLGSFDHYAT
Chain of Tyrosine-protein phosphatase non-receptor type 6 (P29350 whole entry): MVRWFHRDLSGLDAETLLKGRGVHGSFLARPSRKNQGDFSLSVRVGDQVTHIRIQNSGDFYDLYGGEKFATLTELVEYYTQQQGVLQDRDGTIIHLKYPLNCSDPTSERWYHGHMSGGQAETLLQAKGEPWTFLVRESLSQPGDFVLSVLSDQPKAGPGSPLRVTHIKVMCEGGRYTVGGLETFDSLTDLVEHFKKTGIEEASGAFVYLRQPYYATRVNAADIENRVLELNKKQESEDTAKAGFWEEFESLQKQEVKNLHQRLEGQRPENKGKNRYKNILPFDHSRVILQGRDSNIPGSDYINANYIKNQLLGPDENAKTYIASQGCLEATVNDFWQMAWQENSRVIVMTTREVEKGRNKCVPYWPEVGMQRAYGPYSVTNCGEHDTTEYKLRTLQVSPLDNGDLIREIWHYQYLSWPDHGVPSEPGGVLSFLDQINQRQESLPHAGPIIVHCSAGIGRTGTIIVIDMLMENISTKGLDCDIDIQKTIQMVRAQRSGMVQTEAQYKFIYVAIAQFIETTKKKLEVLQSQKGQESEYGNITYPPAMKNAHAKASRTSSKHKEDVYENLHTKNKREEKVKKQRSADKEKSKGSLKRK

In the case of `CCOC(=O)/C(O)=C/C(=O)c1cccc(Cn2cc(C(=O)O)c(=O)c3cc(I)ccc32)c1`, the IC50 was 12.4 µM in assay [1]; 5.66 µM in [2]; 11.5 µM in assay [6]; “Not Active” in assay [7]; “Not Active” in [11]. The inhibition in assay [3] and in assay [8] was less than 50% each time. Moreover, the Ratio IC50 was 2 in the assay filed under Homo sapiens [4], greater than 10 in the assay listed under Homo sapiens [12] and greater than 10 in the assay filed under Homo sapiens [13]. For the same compound, in assay [5], the outcome was inactive. In assay [9], this compound displayed an inhibition constant Ki of 1.33 µM. Further, the result in assay [10] was Active.
